Assay results taken from article PMC2920599 (Journal of medicinal chemistry, 2010).
Structures can show the parent of a compound that is named as a salt. Where two headings read alike, the source gives them in different places.

Columns and labels:
Ovarian = experiment: NCI 60 cell panel, five-concentration assay, ovarian subpanel; format: cell-based; conditions: total growth inhibition; 48 h exposure
Breast = experiment: NCI 60 cell panel, five-concentration assay, breast subpanel; format: cell-based; conditions: total growth inhibition; 48 h exposure
Leukemia = experiment: NCI 60 cell panel, five-concentration assay, leukemia subpanel; format: cell-based; conditions: total growth inhibition; 48 h exposure
NSCLC = experiment: NCI 60 cell panel, five-concentration assay, NSCLC subpanel; format: cell-based; conditions: total growth inhibition; 48 h exposure
full NCI 60 cell panel [1] = conditions: for GI50: read-out: GI50 MG-MID (mean GI50)
Melanoma = experiment: NCI 60 cell panel, five-concentration assay, melanoma subpanel; format: cell-based; conditions: total growth inhibition; 48 h exposure
Renal = experiment: NCI 60 cell panel, five-concentration assay, renal subpanel; format: cell-based; conditions: total growth inhibition; 48 h exposure
Prostate = experiment: NCI 60 cell panel, five-concentration assay, prostate subpanel; format: cell-based; conditions: total growth inhibition; 48 h exposure
CNS = experiment: NCI 60 cell panel, five-concentration assay, CNS subpanel; format: cell-based; conditions: total growth inhibition; 48 h exposure
Colon = experiment: NCI 60 cell panel, five-concentration assay, colon subpanel; format: cell-based; conditions: total growth inhibition; 48 h exposure
p53 = experiment: Western blotting of p53 in MCF-7 cells; format: cell-based, human; conditions: 5 μM
[2] = tested on: MCF-7 breast cancer cells; experiment: Growth and death of MCF-7 cells; format: cell-based, human; conditions: 200 nM, viable cells counted daily
In short: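 MCF-7 cells grown in RPMI 1640 with 10% FBS and 2 mM L-glutamine at 37°C, 5% CO2. Plated at 2×10^4 cells/cm2; compound added 24 h later from 10 mmol/L DMSO working solutions, with DMSO-only controls. Cells harvested with 0.11% trypsin/0.02% EDTA and counted; viability by trypan blue exclusion. Treated vs control compared by Student t-test, P<0.05.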

ERK1/2 = experiment: Western blotting of ERK1/2 phosphorylation in MCF-7 cells; format: cell-based, human; conditions: 5 μM, 20 h
In short: (§1)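 MCF-7 cells treated 20 h, then collected in 20 mM HEPES pH 7.5 with 5 mM DTT, 2 mM EDTA, 0.1% CHAPS, 0.1% Triton X-100 and protease inhibitors, and freeze-thawed twice. Extracts run on SDS-PAGE at 80 μg protein/lane and immunoblotted for total and phosphorylated ERK1/2 and Akt, p53, p21 and β-actin. Blots representative of at least three experiments.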

p21 = experiment: Western blotting of p21 in MCF-7 cells; format: cell-based, human; conditions: 5 μM, 24 h
MCF-7 cells = experiment: Cell cycle analysis of MCF-7 cells by flow cytometry; format: cell-based, human; conditions: 200 nM, 24 and 48 h
Bax = Bax content in MCF-7 cells; format: cell-based, human
In short: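 MCF-7 cells seeded at 1×10^4 cells/cm2 on glass coverslips and treated. Then fixed in 3% p-formaldehyde, washed with 0.1 M glycine in PBS, and permeabilised in 70% ice-cold ethanol. Stained 1 h at room temperature with mouse monoclonal anti-Bax, then FITC anti-mouse IgG for 1 h, with propidium iodide for nuclei. Confocal imaging used sequential 488 and 568 nm excitation; image representative of three experiments.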

Akt = experiment: Western blotting of Akt phosphorylation in MCF-7 cells; format: cell-based, human; conditions: 5 μM, 20 h
In short: as §1

full NCI 60 cell panel [3] = experiment: cells; conditions: Homo sapiens, 48 h, read-out: GI50 MG-MID (mean GI50)
[4] = calculated panel mean, 48 h exposure

Question: What does the source list for `COc1ccc2c(c1)/C(=C\c1c(Cl)[nH]c3ccc(N(C)C)cc13)C(=O)N2` [Compound 20]?
Answer: TGI Ovarian (Ovarian): 15.14 µM; TGI Breast (Breast): 8.51 µM; TGI Leukemia (Leukemia): 10.23 µM; TGI NSCLC (NSCLC): 15.49 µM; CC50 (full NCI 60 cell panel [1]): 49 µM; TGI MG-MID (mean TGI) (full NCI 60 cell panel [1]; [4]): 12.02 µM; GI50 (full NCI 60 cell panel [1]; [4]): 2.29 µM; TGI Melanoma (Melanoma): 15.49 µM; TGI Renal (Renal): 13.80 µM; TGI Prostate (Prostate): 19.05 µM; TGI CNS (CNS): 7.94 µM; TGI Colon (Colon): 9.55 µM

Question: With `COc1cc2c(/C=C3/C(=O)Nc4ccc(N(C)C)cc43)c(Cl)n(C)c2cc1C` [Compound 10] as the molecule, how does the “TGI Ovarian” value (Ovarian) read?
Answer: 77.62 µM

Question: And the “TGI Breast” value (Breast)?
Answer: 54.95 µM

Question: And the “TGI Leukemia” value (Leukemia)?
Answer: 44.67 µM

Question: What about the “TGI NSCLC” value (NSCLC) of the same molecule?
Answer: 91.20 µM

Question: What about the “TGI MG-MID (mean TGI)” value (full NCI 60 cell panel [1]; [4]) of the same molecule?
Answer: 67.61 µM

Question: What about the CC50 (full NCI 60 cell panel [1]; read-out: LC50 MG-MID (mean LC50), calculated panel mean, 48 h exposure) of the same molecule?
Answer: 97.7 µM

Question: And the “TGI Melanoma” value (Melanoma)?
Answer: 67.61 µM

Question: And the “TGI Renal” value (Renal)?
Answer: 69.18 µM

Question: What about the “TGI Prostate” value (Prostate) of the same molecule?
Answer: 97.72 µM

Question: What about the “TGI CNS” value (CNS) of the same molecule?
Answer: 60.26 µM

Question: And the “TGI Colon” value (Colon)?
Answer: 70.79 µM

Question: What does the source list for `CN(C)c1ccc2[nH]c(Cl)c(/C=C3/C(=O)Nc4ccc(O)cc43)c2c1` [Compound 19]?
Answer: TGI Ovarian (Ovarian): 52.48 µM; TGI Breast (Breast): 33.88 µM; TGI Leukemia (Leukemia): 13.49 µM; TGI NSCLC (NSCLC): 31.62 µM; TGI MG-MID (mean TGI) (full NCI 60 cell panel [1]; [4]): 29.51 µM; GI50 (full NCI 60 cell panel [1]; [4]): 4.37 µM; TGI Melanoma (Melanoma): 25.70 µM; TGI Renal (Renal): 33.88 µM; TGI Prostate (Prostate): 53.70 µM; TGI CNS (CNS): 36.31 µM; TGI Colon (Colon): 20.42 µM

Question: What does the source list for `COc1cc2c(cc1C)N(C)C(=O)/C2=C/c1c(Cl)n(C)c2cc(C)c(OC)cc12` [Compound 15]?
Answer: TGI Ovarian (Ovarian): 60.26 µM; TGI Breast (Breast): 36.31 µM; TGI Leukemia (Leukemia): 56.23 µM; TGI NSCLC (NSCLC): 69.18 µM; CC50 (full NCI 60 cell panel [1]): 87.1 µM; TGI MG-MID (mean TGI) (full NCI 60 cell panel [1]; [4]): 52.48 µM; GI50 (full NCI 60 cell panel [1]; [4]): 14.1 µM; TGI Melanoma (Melanoma): 67.61 µM; TGI Renal (Renal): 41.69 µM; TGI Prostate (Prostate): 67.61 µM; TGI CNS (CNS): 26.92 µM; TGI Colon (Colon): 83.18 µM

Question: `COc1cc2c(/C=C3/C(=O)Nc4cc(Cl)ccc43)c(Cl)n(C)c2cc1C` [Compound 12] was tested. Which “TGI Ovarian” value (Ovarian) did it give?
Answer: 2.34 µM

Question: What about the p53 expression (p53; 20 h) of the same molecule?
Answer: caused a p53 increase

Question: And the “induction of p53 (densitometry)” value (p53; 24 h)?
Answer: threefold induction of p53

Question: And the “TGI Breast” value (Breast)?
Answer: 5.62 µM

Question: What about the “TGI Leukemia” value (Leukemia) of the same molecule?
Answer: 1.74 µM

Question: What about the “TGI NSCLC” value (NSCLC) of the same molecule?
Answer: 11.48 µM

Question: And the CC50 (full NCI 60 cell panel [1])?
Answer: 49 µM

Question: And the “TGI MG-MID (mean TGI)” value (full NCI 60 cell panel [1]; [4])?
Answer: 3.80 µM

Question: And the “TGI Melanoma” value (Melanoma)?
Answer: 7.08 µM

Question: What about the “effect on MCF-7 cell growth (total cell number)” value [2] of the same molecule?
Answer: blocked MCF-7 cell growth within 48 h

Question: What about the ERK phosphorylation (ERK1/2) of the same molecule?
Answer: decreased ERK phosphorylation

Question: What about the “TGI Renal” value (Renal) of the same molecule?
Answer: 15.85 µM

Question: And the “increase of p21 (densitometry)” value (p21)?
Answer: about 90%

Question: What about the “cell cycle distribution: G2/M phase” value (MCF-7 cells) of the same molecule?
Answer: marked accumulation of MCF-7 cells in the G2/M phase

Question: What about the “sub-G1 peak (apoptotic cells)” value (MCF-7 cells) of the same molecule?
Answer: a notable cell population was observed in a sub-G1-peak

Question: What about the “cellular Bax by immunofluorescence microscopy” value (Bax; 5 μM, 24 h) of the same molecule?
Answer: considerable Bax accumulation

Question: And the “increase of Bax, densitometric analysis of Western blotting” value (Bax; n=3, data not shown)?
Answer: 2.8 times

Question: And the “TGI CNS” value (CNS)?
Answer: 1.20 µM

Question: And the Akt phosphorylation (Akt)?
Answer: only slightly decreased

Question: What about the “TGI Colon” value (Colon) of the same molecule?
Answer: 0.95 µM

Question: With `COc1cc2c(/C=C3/C(=O)N(C)c4ccc(O)cc43)c(Cl)n(C)c2cc1C` [Compound 14] as the molecule, how does the “TGI Ovarian” value (Ovarian) read?
Answer: 11.75 µM

Question: What about the “TGI Breast” value (Breast) of the same molecule?
Answer: 1.70 µM

Question: And the “TGI Leukemia” value (Leukemia)?
Answer: 0.47 µM

Question: And the “TGI NSCLC” value (NSCLC)?
Answer: 6.03 µM

Question: What about the CC50 (full NCI 60 cell panel [1]) of the same molecule?
Answer: 33.9 µM

Question: And the “TGI MG-MID (mean TGI)” value (full NCI 60 cell panel [1]; [4])?
Answer: 3.39 µM

Question: What about the GI50 (full NCI 60 cell panel [1]; [4]) of the same molecule?
Answer: 0.1 µM

Question: What about the “TGI Melanoma” value (Melanoma) of the same molecule?
Answer: 7.41 µM

Question: What about the “TGI Renal” value (Renal) of the same molecule?
Answer: 4.27 µM

Question: What about the “TGI Prostate” value (Prostate) of the same molecule?
Answer: 3.16 µM

Question: And the “TGI CNS” value (CNS)?
Answer: 1.74 µM

Question: What about the “TGI Colon” value (Colon) of the same molecule?
Answer: 3.55 µM

Question: How did the “TGI Ovarian” value (Ovarian) turn out when `CC[C@]1(O)C[C@H]2CN(CCc3c([nH]c4ccccc34)[C@@](C(=O)OC)(c3cc4c(cc3OC)N(C=O)[C@H]3[C@@](O)(C(=O)OC)[C@H](OC(C)=O)[C@]5(CC)C=CCN6CC[C@]43[C@@H]65)C2)C1` [Vincristine sulfate, reference compound] was run?
Answer: 19.95 µM

Question: What about the “TGI Breast” value (Breast) of the same molecule?
Answer: 7.94 µM

Question: And the “TGI Leukemia” value (Leukemia)?
Answer: 15.85 µM

Question: And the “TGI NSCLC” value (NSCLC)?
Answer: 15.85 µM

Question: And the GI50 (full NCI 60 cell panel [3])?
Answer: 0.2 µM

Question: And the “TGI MG-MID (mean TGI)” value (full NCI 60 cell panel [1]; [4])?
Answer: 10.00 µM

Question: What about the “TGI Melanoma” value (Melanoma) of the same molecule?
Answer: 7.94 µM

Question: What about the “TGI Renal” value (Renal) of the same molecule?
Answer: 19.95 µM

Question: What about the “TGI Prostate” value (Prostate) of the same molecule?
Answer: 6.31 µM

Question: What about the “TGI CNS” value (CNS) of the same molecule?
Answer: 6.31 µM

Question: What about the “TGI Colon” value (Colon) of the same molecule?
Answer: 3.98 µM
